Rtt109 HAT inh: blocks Candida albicans Rtt109/Vps75 acetyltransferase activity. AID 540336. inhibition, % at 34.9 µM. Q5AAJ8. 330,000 tested, 0.16% active. purified Rtt109/Vps75, ThioGlo CoA-SH fluorescence, 4 h;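 active = inhibition of at least 50% in every replicate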
Target sequence (Q5AAJ8 whole entry, looked up): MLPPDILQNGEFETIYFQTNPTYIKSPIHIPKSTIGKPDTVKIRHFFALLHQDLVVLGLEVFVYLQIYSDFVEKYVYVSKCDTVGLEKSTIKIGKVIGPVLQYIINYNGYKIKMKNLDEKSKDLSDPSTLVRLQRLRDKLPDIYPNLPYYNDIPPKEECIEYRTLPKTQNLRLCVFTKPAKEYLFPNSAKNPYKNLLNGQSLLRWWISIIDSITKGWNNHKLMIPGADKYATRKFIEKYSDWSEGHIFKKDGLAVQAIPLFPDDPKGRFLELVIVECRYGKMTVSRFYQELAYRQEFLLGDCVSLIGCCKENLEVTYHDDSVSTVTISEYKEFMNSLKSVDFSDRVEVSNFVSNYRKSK
Statin myotox sup: suppression of simvastatin myotoxicity; rescue of ATP level, % at 7.49 µM; 330,000 tested, 0.78% active; C2C12 myotubes + simvastatin, ATP luminescence, 48 h; scaled: DMSO 0, geranylgeraniol control 100;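 active = mean ATP rescue above about 67%, or every replicate alone reaching that limit, limit read from the data, passing the limit was not always enough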;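 note: myotubes were challenged with 10 µM simvastatin during compound exposure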
ERAP1 HTS inh: inhibitors of human ERAP1 aminopeptidase; recombinant ERAP1, Leu-AMC fluorescence, 60 min; Q9NZ08; 340,000 tested, 0.15% active; inhibition, % at 10.7 µM;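 active = mean replicate inhibition of at least 30%, or all replicates individually reaching that 30% level; inactive = mean below 30% and not every replicate reaching it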;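 note: 0% = neutral control wells and 100% = L-leucinethiol positive control wells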
S100A4 MyoIIA: S100A4-myosin IIA interaction inhibition; P26447; S100A4/TAMRA-MyoIIA peptide fluorescence polarization; inhibition, % at 10.7 µM; 360,000 tested, 0.14% active; AID 652163;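 active = mean inhibition of at least 70% across replicates, with every replicate also reaching that level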
Target sequence (P26447 whole entry, looked up): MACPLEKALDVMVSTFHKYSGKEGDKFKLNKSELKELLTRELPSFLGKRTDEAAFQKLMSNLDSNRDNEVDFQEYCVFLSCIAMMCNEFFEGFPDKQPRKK
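Test system: S100A4 monomer protein. Medium: HEPES buffer with Ca2+, pH 7.2. Reagent: fluorescent myosin IIA peptide, 5 nM. Compound dosing: single-point compound testing. Timing: 5 min between mix addition and reading. Benchmarks: DMSO neutral and TFP positive wells.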
PGC1a acetyl inh: PGC1a acetylation modulation, inhibitor mode; U2OS PGC1a acetylation, AlphaScreen anti-acetyl-lysine; with virally co-expressed GCN5 acetyltransferase; inhibition, % at 15.6 µM; 350,000 tested, 0.17% active; AID 651687;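 active = every replicate shows inhibition of at least 40%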;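 note: 0% = neutral control wells and 100% = positive control wells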
Numbers without * were called inactive; i = inactive; u = inconclusive; x = not tested or not shown. Only some compounds are listed: those with a hit (about 0.98% of all), similar ones and a draw of the others.

SMILES	Rtt109 HAT inh	Statin myotox sup	ERAP1 HTS inh	S100A4 MyoIIA	PGC1a acetyl inh
COc1ccc(C(=O)Nc2ccc3c4c(cccc24)CC3)cc1	-1	x	x	x	86*
COc1ccc(S(=O)(=O)NCc2ccccc2)cc1	-39	2	x	x	x
O=C(NCCN1CCCCC1)[C@@H]1[C@@H](CO)[C@@H]2Cn3c(cccc3=O)[C@H]1N2C(=O)C1CC1	x	7	-2	-12	1
COCCOc1cc(-n2cccc2)c(Cl)cc1Cl	1	11	2	-1	-9
CCOC(=O)NC(=O)CSc1nnnn1-c1ccc(Cl)cc1	-13	-37	-3	2	3
CSc1c(SCc2ccccc2)cnn(-c2ccccc2)c1=O	58*	x	x	x	x
COc1ccccc1N(CC(=O)Nc1ccc2c(c1)OCCO2)S(C)(=O)=O	4	122*	x	x	-5
O=C(c1ccccc1)c1ccccc1N1C(=O)C=CC1=O	4	x	x	0	-33
CCOc1ccc(S(=O)(=O)NCCC(=O)Nc2cccc(C(=O)OC)c2)cc1	54*	-4	-3	-14	-16
Cc1[nH]c2ccccc2c1C(=O)CN1C(=O)C(=O)N(Cc2ccco2)C1=O	21	11	33*	7	-1
CC1Cc2ccccc2N1C(=O)c1ccc(N2CCCC2)c([N+](=O)[O-])c1 (stereo not drawn)	57*	1	-1	0	9
COc1cc(OC)cc(C(=O)NCc2cccnc2)c1	2	129*	x	x	5
CS(=O)(=O)C1=NN2C(=N)/C(=C\c3ccc(OC(=O)c4ccco4)cc3)C(=O)N=C2S1	57*	-1	0	-12	-8
CCCNC(=O)N1CC2(CCN(Cc3cccc(OC)c3)CC2)c2c(n(C)c3cc(OC)ccc23)[C@@H]1CO	x	x	20	4	4
C[C@H]1CN([C@@H](C)CO)C(=O)Cc2cc(NS(C)(=O)=O)ccc2O[C@@H]1CN(C)C(=O)NC1CCCCC1	x	2	2	5	5
C[C@H]1CN([C@@H](C)CO)C(=O)c2cc(C#CCN(C)C)cnc2O[C@@H]1CN(C)S(=O)(=O)c1ccccc1	x	-14	-6	-4	-1
Cc1cccc(N(CC(=O)Nc2ccc(CC#N)cc2)S(C)(=O)=O)c1	-1	x	0	1	-8
O=C(CN1CCN(CCOCCO)CC1)N1c2ccccc2Sc2ccc(Cl)cc21	-5	108*	x	x	-11
CC(=O)CSc1nc(C(F)(F)F)cc(=O)n1-c1ccccc1	2	151*	x	x	0
O=C1c2ccccc2OC2(C=Cc3ccccc3O2)N1Cc1ccccc1 (stereo not drawn)	2	-19	x	x	-12
O=C(NCc1ccc(F)cc1)[C@H]1C[C@H]2C(=O)N3CCC[C@H]3C(=O)N2[C@H]1c1cccc(OCCO)c1	x	x	2	-4	x
CC(C)C#Cc1cnc2c(c1)C(=O)N([C@@H](C)CO)C[C@H](C)[C@@H](CN(C)C(=O)CN1CCOCC1)O2	x	-2	-1	u	0
COc1ccccc1C(=O)NCC(=O)OC(C)C(=O)NC(=O)NC1CCCCC1 (stereo not drawn)	10	87*	x	x	-8
COc1ccccc1NC(=O)N[C@@H]1CC[C@H](CC(=O)N2CCC(Cc3ccccc3)CC2)O[C@@H]1CO	x	7	1	0	5
O=C(Nc1ccc(F)cc1)N1CC(=O)N2[C@H](CO)[C@@H](c3ccc(-c4ccc(F)cc4)cc3)[C@@H]2C1	x	x	-1	11	0
SMILES	Rtt109 HAT inh	Statin myotox sup	ERAP1 HTS inh	S100A4 MyoIIA	PGC1a acetyl inh
Cc1nnc2n(C)c(=O)c3c4c(sc3n12)COC(C)(C)C4	5	x	2	-3	10
O=C1CCC(C(=O)OCC(=O)C23CC4CC(CC(C4)C2)C3)N1 (stereo not drawn)	5	90*	x	x	5
O=C1NN=C(c2ccccc2)CC1c1ccc(Cl)cc1Cl (stereo not drawn)	7	3	0	0	4
C[C@H]1CCCCO[C@H](CN(C)C(=O)Nc2ccc(C(F)(F)F)cc2)[C@@H](C)CN([C@@H](C)CO)C(=O)c2cc(NC(=O)C3CCCCC3)ccc2O1	x	-124	0	-3	21
C[C@H](CO)N1C[C@H](C)[C@H](CN(C)S(=O)(=O)c2ccccc2)Oc2ncccc2C1=O	x	-1	2	4	-9
Cc1oc(C(C)(C)C)cc1C(=O)Nc1ccc2c(c1)OCCO2	6	95*	x	x	-2
Cc1ccc(-c2ccc3c(c2)O[C@H](CN(C)Cc2cccnc2)[C@@H](C)CN([C@@H](C)CO)S3(=O)=O)cc1	x	-19	0	4	-1
Fc1ccc(NC(=S)Nc2ccc(F)c(Cl)c2)cc1Cl	-5	69*	x	x	1
Cc1ccc2nc(-c3cccc(NC(=O)c4ccc5c(c4)OCCO5)c3)oc2c1	4	110*	1	-2	-8
O=C([C@@H]1[C@@H](CO)[C@@H]2Cn3c(ccc(C4=CCCCC4)c3=O)[C@@H]2N1Cc1nccs1)N1CCOCC1	x	-19	3	0	x
O=c1[nH]c2ccc(NC(=S)Nc3ccc(Cl)cc3Cl)cc2[nH]1	-3	139*	x	x	-1
C[C@@H]1CN([C@H](C)CO)S(=O)(=O)c2ccc(C#Cc3ccncc3)cc2O[C@H]1CN(C)C(=O)C1CCCCC1	x	-54	-3	-7	-21
CN(C)CC(=O)N1[C@H](C#N)[C@H](c2ccccc2-c2cccc(C(=O)N(C)C)c2)[C@H]1CO	x	x	3	-25	-13
C=CCOc1cc(C)nc(-c2ccccc2O)n1	-6	-2	x	x	2
Cc1ccccc1C(=O)N1CCN(c2ccc([N+](=O)[O-])c(NCc3ccco3)c2)CC1	-15	130*	x	x	1
Cc1cc(=O)oc2c(C)c(OCC(=O)N3CCN(c4ccc(F)cc4)CC3)ccc12	7	-1	-3	-1	3
C[C@@H]1CN([C@H](C)CO)C(=O)Cc2cc(NC(=O)Cc3cn(C)c4ccccc34)ccc2O[C@@H]1CN(C)Cc1ccccc1	x	48	0	22	x
C[C@@H]1CN([C@H](C)CO)C(=O)c2cc(NC(=O)Cc3ccccc3)ccc2O[C@@H](C)CCCCO[C@@H]1CN(C)C(=O)Nc1cccc2ccccc12	x	-5	-1	2	4
O=C(CNC(=O)c1ccccc1)N/N=C/c1ccc([N+](=O)[O-])s1	-7	x	6	-1	-7
Cc1c(C)c2ccc(O)c(CN3CCCC3)c2oc1=O	-7	-2	51*	0	-6
COc1ccc(NC(=O)Nc2ccc3c(c2)[C@H]2C[C@H](CC(=O)NCc4ccccn4)O[C@H](CO)[C@H]2O3)cc1	x	4	-1	-8	-9
COc1cccc(C(C(=O)NC(C)(C)C)N(C(=O)CCC(=O)Nc2cc(C)on2)C(C)(C)C)c1OC (stereo not drawn)	3	67*	x	x	-19
CCOC(=O)c1[nH]c(C)c(C(=O)NCC2CCCO2)c1C (stereo not drawn)	2	75*	x	x	10
Cc1[nH]n(-c2ccccc2)c(=O)c1C=NC1CCCCCC1	1	x	4	-1	x
C[C@H](CO)N1C[C@H](C)[C@H](CN(C)S(C)(=O)=O)OCCCC[C@H](C)Oc2ccc(NS(=O)(=O)c3cn(C)cn3)cc2C1=O	x	x	-3	8	1
